From ChEMBL document CHEMBL3627703, “Synthetic, structural mimetics of the β-hairpin flap of HIV-1 protease inhibit enzyme function” (Bioorg Med Chem, 2015)
Calls of active or inactive are those of the source. The rule behind the calls is not given here.

Assays:
Protease = Protease (Human immunodeficiency virus 1, UniProt Q9YQ12); experiment: Inhibition of recombinant HIV-1 protease expressed in Escherichia coli using Arg-Glu (EDANS)-Ser-Gln-Asn-Tyr-Pro-Ile-Val-Gln Lys(DABCYL)-Arg as substrate by spectrofluorometric analysis
Protease, sequence (Q9YQ12 whole entry): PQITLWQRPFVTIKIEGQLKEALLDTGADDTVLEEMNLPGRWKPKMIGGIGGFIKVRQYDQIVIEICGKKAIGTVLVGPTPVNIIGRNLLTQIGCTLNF
Summary of the method: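 Recombinant HIV-1 PR refolded from E. coli inclusion bodies, active concentration set by active-site titration, final 30–40 nM. Assay at 25 °C in 10 mM sodium acetate, 1 M NaCl, 2% DMSO, pH 5.0. Fluorogenic substrate at 16.7 μM, inhibitor 0–200 μM (20 mM DMSO stocks). Hydrolysis followed at excitation 340 / emission 490 nm. Ki from fitting to tight-binding competitive inhibition equations.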

[1] = tested on: Human immunodeficiency virus 1; experiment: Antiviral activity against HIV-1 infected in human TZM-bl cells assessed as inhibition of viral replication at 50 to 100 uM by luciferase reporter assay; type: functional, organism-based
MT4 [2] = experiment: Cytotoxicity against human MT4 cells assessed as viable cells at 50 uM after 3 days by tryptan blue dye assay; type: cell-based; details: mt4, 72 h
Summary of the method: (§1)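 MT-4 cells seeded at 2 × 10⁵ cells/ml in RPMI with 10% heat-inactivated FBS, carrying carrier alone or inhibitor at 10, 50 or 100 μM (0.25% DMSO final), 37 °C, 5% CO₂. Viable cells counted by trypan blue exclusion after three days; triplicate.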

MT4 [3] = experiment: Cytotoxicity against human MT4 cells assessed as viable cells at 100 uM after 3 days by tryptan blue dye assay; type: cell-based; details: mt4, 72 h; summary of the method: as §1

| Structure (SMILES) | Ki (Protease) [µM] | also measured |
| --- | --- | --- |
| CC1=N[C@H](CC(C)C)C(=O)Nc2cc(C(=O)O)ccc21 | > 200 |  |
| CC1=N[C@H](CC(C)C)C(=O)N(CC(=O)NCCc2ccccc2)c2cc(C(=O)O)ccc21 | 75 |  |
| CC1=N[C@@H](CC(C)C)C(=O)N(Cc2ccc(C3CCCCC3)cc2)c2cc(C(=O)O)ccc21 | 27 |  |
| CC1=N[C@H](CC(C)C)C(=O)Nc2cc(C(=O)OC(C)(C)C)ccc21 | > 200 |  |
| CCC(C)[C@@H]1N=C(C)c2ccc(C(=O)OC(C)(C)C)cc2N(Cc2ccc(C3CCCCC3)cc2)C1=O (single isomer, unassigned) | 108 |  |
| CC1=N[C@H](CC(C)C)C(=O)N(Cc2ccc(-c3ccccc3)cc2)c2cc(C(=O)OC(C)(C)C)ccc21 | 62 |  |
| CC(C)C[C@H]1N=C(c2ccccc2)c2ccc(C(=O)OC(C)(C)C)cc2N(Cc2ccc(C3CCCCC3)cc2)C1=O | 88 |  |
| CCC(C)[C@@H]1N=C(C)c2ccc(C(=O)O)cc2NC1=O (single isomer, unassigned) | 158 |  |
| CCCCCCCCCCNC(=O)CN1C(=O)[C@@H](CC(C)C)N=C(C)c2ccc(C(=O)O)cc21 | 11 | inhibition [1]: Active; Activity (MT4 [2]): Non-toxic; Activity (MT4 [3]): Toxic |
| CC1=N[C@H](CC(C)C)C(=O)N(CC(=O)N2CCN(C(=O)OCc3ccccc3)CC2)c2cc(C(=O)O)ccc21 | 81 |  |
| CCCCCCCCCCCCCCCCNC(=O)CN1C(=O)[C@@H](CC(C)C)N=C(C)c2ccc(C(=O)OC(C)(C)C)cc21 | 165 |  |
| CC1=N[C@@H](CC(C)C)C(=O)Nc2cc(C(=O)O)ccc21 | > 200 |  |
| CCCCCCNC(=O)CN1C(=O)[C@@H](CC(C)C)N=C(C)c2ccc(C(=O)O)cc21 | 75 |  |
| CC1=N[C@H](CC(C)C)C(=O)N(Cc2ccc(C3CCCCC3)cc2)c2cc(C(=O)OC(C)(C)C)ccc21 | 65 |  |
| CC1=N[C@@H](Cc2ccccc2)C(=O)N(Cc2ccc(C3CCCCC3)cc2)c2cc(C(=O)OC(C)(C)C)ccc21 | 54 |  |
| CCCCCCNC(=O)CN1C(=O)[C@@H](CC(C)C)N=C(C)c2ccc(C(=O)OC(C)(C)C)cc21 | > 200 |  |
| CC1=N[C@H](CC(C)C)C(=O)N(CC(=O)N2CCN(C(=O)OCC3c4ccccc4-c4ccccc43)CC2)c2cc(C(=O)OC(C)(C)C)ccc21 | > 200 |  |
| CC1=N[C@H](CC(C)C)C(=O)N(Cc2ccc(C3CCCCC3)cc2)c2cc(C(=O)O)ccc21 | 19 | inhibition [1]: Active; Activity (MT4 [2]): Non-toxic; Activity (MT4 [3]): Toxic |
| CC1=NCC(=O)N(Cc2ccc(C3CCCCC3)cc2)c2cc(C(=O)OC(C)(C)C)ccc21 | 169 |  |

| Structure (SMILES) | Ki (Protease) [µM] | also measured |
| --- | --- | --- |
| CCC(C)[C@@H]1N=C(C)c2ccc(C(=O)O)cc2N(Cc2ccc(C3CCCCC3)cc2)C1=O (single isomer, unassigned) | 53 |  |
| CCCCCCCCCCNC(=O)CN1C(=O)[C@@H](CC(C)C)N=C(C)c2ccc(C(=O)OC(C)(C)C)cc21 | > 200 |  |
| CCC(C)[C@@H]1N=C(C)c2ccc(C(=O)OC(C)(C)C)cc2NC1=O (single isomer, unassigned) | > 200 |  |
| CC1=N[C@H](CC(C)C)C(=O)N(Cc2ccncc2)c2cc(C(=O)O)ccc21 | > 200 |  |
| CC(C)C[C@H]1N=C(c2ccccc2)c2ccc(C(=O)O)cc2N(Cc2ccc(C3CCCCC3)cc2)C1=O | 68 |  |
| CC1=N[C@H](Cc2ccccc2)C(=O)Nc2cc(C(=O)O)ccc21 | > 200 |  |
| CC1=N[C@H](CC(C)C)C(=O)N(CC(C)C)c2cc(C(=O)O)ccc21 | > 200 |  |
| CC1=N[C@H](CC(C)C)C(=O)N(Cc2ccccc2)c2cc(C(=O)OC(C)(C)C)ccc21 | > 200 |  |
| CC1=N[C@H](CC(C)C)C(=O)N(CC(=O)N2CCN(C(=O)OCc3ccccc3)CC2)c2cc(C(=O)OC(C)(C)C)ccc21 | > 200 |  |
| CC1=N[C@H](Cc2ccccc2)C(=O)N(Cc2ccc(C3CCCCC3)cc2)c2cc(C(=O)OC(C)(C)C)ccc21 | 131 |  |
| CC1=N[C@H](CC(C)C)C(=O)N(Cc2ccc(C(C)(C)C)cc2)c2cc(C(=O)O)ccc21 | 46 |  |
| CC1=N[C@H](CC(C)C)C(=O)N(CC(C)C)c2cc(C(=O)OC(C)(C)C)ccc21 | 89 |  |
| CC1=N[C@H](Cc2ccccc2)C(=O)N(Cc2ccc(C3CCCCC3)cc2)c2cc(C(=O)O)ccc21 | 72 |  |
| CC1=N[C@H](CC(C)C)C(=O)N(CC(=O)NCCc2ccccc2)c2cc(C(=O)OC(C)(C)C)ccc21 | 95 |  |
| CC1=N[C@H](CC(C)C)C(=O)N(CC(=O)OC(C)(C)C)c2cc(C(=O)OC(C)(C)C)ccc21 | 119 |  |
| CC1=N[C@H](CC(C)C)C(=O)N(Cc2ccccc2)c2cc(C(=O)O)ccc21 | > 200 |  |
| CC1=N[C@H](CC(C)C)C(=O)N(Cc2ccc(-c3ccccc3)cc2)c2cc(C(=O)O)ccc21 | 21 | inhibition [1]: Active; Activity (MT4 [2]): Non-toxic; Activity (MT4 [3]): Toxic |
| CC1=N[C@@H](CC(C)C)C(=O)Nc2cc(C(=O)OC(C)(C)C)ccc21 | 193 |  |
| CC1=NCC(=O)Nc2cc(C(=O)O)ccc21 | 199 |  |

| Structure (SMILES) | Ki (Protease) [µM] | also measured |
| --- | --- | --- |
| CC1=N[C@H](CC(C)C)C(=O)N(CC(=O)N2CCN(C(=O)OCC3c4ccccc4-c4ccccc43)CC2)c2cc(C(=O)O)ccc21 | 49 |  |
| CCCCCCCCCCCCCCCCNC(=O)CN1C(=O)[C@@H](CC(C)C)N=C(C)c2ccc(C(=O)O)cc21 | 11 | inhibition [1]: Active; Activity (MT4 [2]): Toxic; Activity (MT4 [3]): Toxic |
| CC1=N[C@@H](C)C(=O)N(Cc2ccc(C3CCCCC3)cc2)c2cc(C(=O)OC(C)(C)C)ccc21 | 88 |  |
| CC1=N[C@H](CC(C)C)C(=O)N(CC(=O)O)c2cc(C(=O)O)ccc21 | > 200 |  |
| CC1=N[C@@H](Cc2ccccc2)C(=O)Nc2cc(C(=O)O)ccc21 | > 200 |  |
| CC1=N[C@H](Cc2ccccc2)C(=O)Nc2cc(C(=O)OC(C)(C)C)ccc21 | 88 |  |
| CC1=N[C@@H](CC(C)C)C(=O)N(Cc2ccc(C3CCCCC3)cc2)c2cc(C(=O)OC(C)(C)C)ccc21 | 76 |  |
| CC1=N[C@H](CC(C)C)C(=O)N(CC(=O)N2CCNCC2)c2cc(C(=O)O)ccc21 | > 200 |  |
| CC1=NCC(=O)Nc2cc(C(=O)OC(C)(C)C)ccc21 | > 200 |  |
| CC1=N[C@@H](Cc2ccccc2)C(=O)Nc2cc(C(=O)OC(C)(C)C)ccc21 | 64 |  |
| CC1=NCC(=O)N(Cc2ccc(C3CCCCC3)cc2)c2cc(C(=O)O)ccc21 | 85 |  |
| CC1=N[C@@H](C)C(=O)N(Cc2ccc(C3CCCCC3)cc2)c2cc(C(=O)O)ccc21 | 56 |  |
| CC1=N[C@@H](C)C(=O)Nc2cc(C(=O)OC(C)(C)C)ccc21 | > 200 |  |
| CC1=N[C@@H](Cc2ccccc2)C(=O)N(Cc2ccc(C3CCCCC3)cc2)c2cc(C(=O)O)ccc21 | 47 |  |
| CC1=N[C@H](CC(C)C)C(=O)N(Cc2ccncc2)c2cc(C(=O)OC(C)(C)C)ccc21 | > 200 |  |
| CC1=N[C@H](CC(C)C)C(=O)N(Cc2ccc(C(C)(C)C)cc2)c2cc(C(=O)OC(C)(C)C)ccc21 | 147 |  |
| CC1=N[C@H](CC(C)C)C(=O)N(CC(=O)N2CCN(C(=O)OC(C)(C)C)CC2)c2cc(C(=O)OC(C)(C)C)ccc21 | 143 |  |
| CC1=N[C@@H](C)C(=O)Nc2cc(C(=O)O)ccc21 | > 200 |  |
